According to ChEMBL document CHEMBL1154820, “Synthesis, characterization and structure-activity relationship of novel N-phosphorylated E,E-3,5-bis(thienylidene)piperid-4-ones” (Eur J Med Chem, 2010):
pIC50: −log10 of the molar value.

What was measured:
A549 = assay: Cytotoxicity against human A549 cells after 72 hrs by MTT assay; type: functional, cell-based; conditions: for IC50: a549; for pIC50: Homo sapiens, A549, 72 h, read-out: IC50
Summary of the method: (§1)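 Cells kept in RPMI-1640 with 10% FBS, 2 mM L-glutamine and gentamicin; seeded at 1×10⁴ cells/well, attached overnight at 37 °C, 5% CO₂. Compounds dissolved in DMSO, diluted into FBS-free medium, tested at […], 10⁻⁵, 10⁻⁶, 10⁻⁷ M in triplicate for 72 h. MTT (5 mg/ml) added for 3 h at 37 °C, formazan dissolved in DMSO, OD read at 590 nm; viability loss versus untreated controls, IC50 read graphically; melphalan as positive control.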

SK-OV-3 = assay: Cytotoxicity against human Scov3 cells after 72 hrs by MTT assay; type: functional, cell-based; conditions: for IC50: sk-ov-3; for pIC50: Homo sapiens, SK-OV-3, 72 h, read-out: IC50; summary of the method: as §1
[1] = Cytotoxicity against human Caov3 cells after 72 hrs by MTT assay; type: functional, cell-based, Caov-3; conditions: for IC50: caov-3; for pIC50: Homo sapiens, Caov-3, 72 h, read-out: IC50; summary of the method: as §1

Row | SMILES | IC50 (A549) | IC50 (SK-OV-3) | IC50 [1] | pIC50 (A549) | pIC50 (SK-OV-3) | pIC50 [1]
1 | O=C1/C(=C/c2cccs2)CNC/C1=C\c1cccs1 | Non-toxic | Non-toxic | Non-toxic | – | – | –
2 | CN1C/C(=C/c2cccs2)C(=O)/C(=C/c2cccs2)C1 | Non-toxic | Non-toxic | Non-toxic | – | – | –
3 | CCOP(=O)(CCCN1C/C(=C\c2cccs2)C(=O)/C(=C/c2cccs2)C1)OCC | – | – | – | 4.52 | 4.40 | 4.40
4 | CCOP(=O)(CN1C/C(=C\c2cccs2)C(=O)/C(=C/c2cccs2)C1)OCC | – | – | – | 4.82 | 4.42 | 4.70
5 | CCOP(=O)(CCN1C/C(=C\c2cccs2)C(=O)/C(=C/c2cccs2)C1)OCC | – | – | – | 4.46 | 4.19 | 4.15
6 | CCOP(=O)(OCC)N1C/C(=C\c2cccs2)C(=O)/C(=C/c2cccs2)C1 | – | – | – | 4.57 | 4.52 | 4.59
7 | O=C1/C(=C/c2cccs2)CN(P(=O)(Oc2ccccc2)Oc2ccccc2)C/C1=C\c1cccs1 | – | – | – | 4.46 | 4.22 | 4.36
8 | CN1C/C(=C\c2cccs2)C(=O)/C(=C/c2cccs2)C1 | – | – | Non-toxic | 4.10 | 4.07 | –
9 | N[C@@H](Cc1ccc(N(CCCl)CCCl)cc1)C(=O)O [MELPHALAN] | – | – | – | – | – | 4.30
